# MC4R antagonist: MC4R antagonists of cAMP signaling, primary screen, cell-based, TR-FRET, antagonist arm of biased-ligand search; MC4R-expressing cells, MTII-stimulated cAMP, LANCE TR-FRET; AID 540295, 2011; actives 0.48% (n = 360,000); inhibition, % at 6.5 µM; Melanocortin receptor 4 (Homo sapiens), P32245;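 active = inhibition above its plate's cutoff, the mean of tested wells on that plate plus 3 SD, cut at about 29% in these data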;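 note: 0% = Melanotan II alone and 100% = Melanotan II plus saturating MCL0020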
#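 Material – human MC4R-expressing U2OS cells · Repeats – no replicates · Detection – TR-FRET with Eu-cAMP and labeled anti-cAMP, 671 nm · Times – compound 30 min, challenge 1 h, detection 1 h · Compound – single nominal compound dose of 6.5 µM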
# HTR2A ag: mouse Htr2a agonists via beta-arrestin recruitment, primary screen, cell-based, luminescence | CHO-K1 mHTR2A beta-arrestin complementation; percent of 30 µM serotonin response | activation, % at 7.6 µM | actives 0.66% (n = 360,000) | AID 624169, 2012;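 active = activation above a run cutoff, the mean activation of all tested compounds plus 3 SD, cut at about 14% in these data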;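 note: 0% = plate median of compound wells and 100% = 30 µM serotonin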
# TMEM16A inh: TMEM16A chloride channel inhibitors, primary screen, cell-based, HTS; Anoctamin-1 (Mus musculus), Q8BHY3; HEK293 TMEM16A/YFP iodide influx fluorescence, ionomycin; normalized B-score (activity score, 25-100; higher = stronger inhibition) at 10 µM; actives 1.2% (n = 310,000);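 active = ratio plate-corrected score three or more library SD toward inhibition, starting fluorescence score within five deviations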;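 note: score derived from kinetic fluorescence span divided by baseline fluorescence per well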
# Target sequence (Q8BHY3 whole entry, looked up): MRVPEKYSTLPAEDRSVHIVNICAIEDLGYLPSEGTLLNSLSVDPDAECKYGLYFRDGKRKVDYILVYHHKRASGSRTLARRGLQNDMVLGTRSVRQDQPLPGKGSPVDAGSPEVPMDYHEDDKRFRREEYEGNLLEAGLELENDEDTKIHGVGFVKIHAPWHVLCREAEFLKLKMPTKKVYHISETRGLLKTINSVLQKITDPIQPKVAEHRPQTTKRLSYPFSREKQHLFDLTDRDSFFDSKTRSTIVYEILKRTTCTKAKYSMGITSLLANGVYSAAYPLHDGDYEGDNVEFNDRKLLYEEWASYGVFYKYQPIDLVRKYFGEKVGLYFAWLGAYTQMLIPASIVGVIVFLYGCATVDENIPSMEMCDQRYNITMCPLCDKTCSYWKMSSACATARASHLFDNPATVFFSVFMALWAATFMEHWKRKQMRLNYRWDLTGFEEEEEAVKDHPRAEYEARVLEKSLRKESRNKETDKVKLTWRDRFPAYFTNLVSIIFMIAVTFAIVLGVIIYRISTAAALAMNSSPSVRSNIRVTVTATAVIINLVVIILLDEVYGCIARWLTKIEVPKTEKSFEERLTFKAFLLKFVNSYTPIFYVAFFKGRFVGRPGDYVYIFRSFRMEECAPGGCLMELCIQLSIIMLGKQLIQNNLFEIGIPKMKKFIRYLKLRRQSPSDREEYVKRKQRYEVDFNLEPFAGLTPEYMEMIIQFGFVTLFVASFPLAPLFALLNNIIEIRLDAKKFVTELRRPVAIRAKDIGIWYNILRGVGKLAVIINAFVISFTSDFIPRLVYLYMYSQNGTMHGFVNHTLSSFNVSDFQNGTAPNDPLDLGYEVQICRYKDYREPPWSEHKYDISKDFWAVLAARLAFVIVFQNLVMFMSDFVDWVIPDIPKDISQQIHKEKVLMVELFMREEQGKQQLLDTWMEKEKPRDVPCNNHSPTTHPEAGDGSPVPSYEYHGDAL
# MC4R barr agon: MC4R agonists recruiting beta-arrestin, primary screen, cell-based, luminescence, agonist arm of biased-ligand search. U2OS MC4R beta-arrestin complementation; percent of melanotan II response, DMSO zero. activation, % at 8.9 µM. actives 0.98% (n = 360,000);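 active = activation above a per-plate cutoff, the mean activation of sample wells on that plate plus 3 SD, cut at about 8% in these data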
# TMEM16A act: TMEM16A chloride channel activators or potentiators, primary screen, cell-based, HTS; Anoctamin-1 (Mus musculus), Q8BHY3; B-score at 10 µM; HEK293 TMEM16A/YFP-H148Q/I152L, iodide quench fluorescence; active compounds read low; AID 623877, 2012; actives 0.3% (n = 340,000);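 active = fluorescence-ratio B-score plate-corrected deviation score at least 3 library SD below zero, with starting fluorescence score within 5 deviations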;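 note: channel opened by trigger with iodide after compound preincubation; score built on the fluorescence ratio of max minus min over baseline; more negative score means more quench and so TMEM16A activation or potentiation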
# MIN6 prolif: inducers of MIN6 beta-cell proliferation, primary screen, ATP luminescence, uHTS; proliferation, % at 10 µM; MIN6 cells proliferation, ATPlite luminescence, 48 h; cells starved in 0.2% serum; 100% = growth in 10% serum; actives 0.29% (n = 330,000);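 active = compounds whose signal lies at least 3.5 SD above the mean of all wells on their plate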;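 note: 0% = DMSO-treated cells in low-serum medium and 100% = 10% serum control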
# MC4R barr conf: MC4R beta-arrestin agonists, retest, confirmation, cell-based, luminescence, U2OS; shares compounds with MC4R barr agon; U2OS MC4R beta-arrestin recruitment; scaled DMSO 0%, Melanotan II 100%; activation, % at 8.9 µM; actives 31% (n = 2,400); AID 602192, 2012;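 active = mean activation across replicates above the hit cutoff set in the earlier primary screen, cut at about 8% in these data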
# MOR DOR agonist: agonists of MOR-DOR heterodimerization, counter-screen for MC4R biased agonist project, cell-based, luminescence; AID 602194, 2012; actives 5.8% (n = 2,400); activation, % at 9.2 µM; U2OS PathHunter beta-arrestin, beta-gal luminescence; percent of deltorphin B response, DMSO zero; shares compounds with MC4R barr agon;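 active = mean activation across replicates exceeds the hit threshold derived in the earlier primary screen, cut at about 18% in these data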;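 note: 100% = deltorphin B at 0.9 µM final and 0% = DMSO alone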
# Numbers without * were called inactive; i = inactive; · = no result given. An excerpt weighted towards active compounds, which were near 3.4% of everything screened.
SMILES,MC4R antagonist,HTR2A ag,TMEM16A inh,MC4R barr agon,TMEM16A act,MIN6 prolif,MC4R barr conf,MOR DOR agonist
CN1CCN(c2c([N+](=O)[O-])cnc3ccccc23)CC1,1,4,i,-2,i,0,·,·
CC(C)CC1(C)CNC(=O)NC1,-4,2,·,-1,i,·,·,·
CC(C)c1ccc(NC(=O)COC(=O)/C=C/c2cccc([N+](=O)[O-])c2)cc1,1,1,i,16*,i,-3,1,3
CCCCc1c(-c2ccc(OC)cc2)ncn1CCc1ccccc1OC,·,-10,·,·,·,·,·,·
C[C@H](CO)N1C[C@H](C)[C@@H](CN(C)S(=O)(=O)c2ccc(F)cc2)Oc2ccc(NC(=O)Cc3ccccc3)cc2C1=O,1,1,·,-2,i,-4,·,·
COc1cc(/C=C/C(=O)OCC(=O)NCC(=O)Nc2cccc(C)c2C)ccc1OC(F)F,12,10,·,0,i,2,·,·
COc1ccc(S(=O)(=O)Nc2c(C(=O)O)[nH]c3ccccc23)cc1,5,9,i,-1,i,-2,·,·
CC(=O)Nc1ccc(NS(=O)(=O)c2ccc(-c3cnc(C4CC4)o3)cc2)cc1,11,-3,i,-2,i,1,·,·
N[C@@H](Cc1ccccc1)C(=O)N1CCC(C(=O)N[C@@H](CCC(=O)O)C(=O)O)CC1,3,-1,i,1,i,-2,·,·
Cc1nc2ccccc2c2oc(C(=O)Nc3ccc(C(C)C)cc3)cc12,3,0,i,27*,i,-4,9.2*,4
COc1ccc(CNC(=O)Nc2nc(C(N)Cc3ccc(C(F)(F)F)cc3)cs2)cc1 (centres undefined),-7,-2,·,16*,·,·,17*,12
COCCSc1nc2c(c(=O)[nH]c(=O)n2C)n1CCCc1ccccc1,3,-1,i,1,i,-3,·,·
CC(C)=CC(=O)O[C@@H]1Cc2cc3ccc(=O)oc3cc2OC1(C)C,-4,1,·,1,i,-2,·,·
NC(=O)c1c(NC(=O)c2ccncc2)sc2c1CCCCCC2,6,9,i,0,i,-3,·,·
COc1ccc2nc(C)cc(SCC(=O)NNC(=O)COc3ccc(C)cc3)c2c1,7,-2,i,10*,i,-3,-2,2
Cn1cccc1/C=N\NC(=O)Cc1ccc(Br)c2ccccc12,-1,1,i,17*,i,-4,1,6
Cc1cc(NC(=O)c2cncc(Br)c2)ccc1NC(=O)c1cc2ccccc2o1,6,-2,i,10*,i,-3,17*,10
Clc1ccc(Cl)c(OCCCCNCc2ccccc2)c1,-2,0,i,10*,i,0,16*,11
COc1ccc(-c2ccc(C#N)c(SCC(=O)NCc3ccco3)n2)cc1OC,-4,-1,i,16*,i,2,-1,7
S=c1[nH]nc(COc2ccc(Cl)cc2)n1C1CCCCC1,4,8,i,11*,i,0,1,7
O=C(Nc1ccccc1)Nc1ccc2snnc2c1,3,-4,i,2,i,-1,·,·
Cc1nn(-c2nc3ccccc3s2)c(N)c1Sc1ccc(F)cc1,0,-3,i,15*,i,-3,1,4
COc1ccccc1CNc1nc(NCc2ccccc2SC)c2sccc2n1,-2,-5,·,-1,·,·,·,·
FC(F)(F)c1cccc(-c2nnc(-c3ccccc3)c(N3CCOCC3)n2)c1,-2,-3,i,1,i,1,·,·
COc1ccccc1-c1csc(C(O)c2ccc(F)c(F)c2)n1 (centres undefined),4,-4,·,0,·,·,·,·
SMILES,MC4R antagonist,HTR2A ag,TMEM16A inh,MC4R barr agon,TMEM16A act,MIN6 prolif,MC4R barr conf,MOR DOR agonist
CCN(CC)CCC(c1ccc(OC)cc1)c1c(O)cc(OC)cc1OC (centres undefined),-5,-7,i,-1,i,-6,·,·
CCOc1cc(/C=C2/C(=N)N3OC(C)=CC3=NC2=O)ccc1OCCOc1ccccc1,-2,-2,i,14*,i,3,9.2*,10
COc1cc(C(=O)NCCC(c2ccccc2)c2ccccc2)cc(OC)c1OC,-14,-11,i,-1,i,-3,·,·
O=C(CNc1ccccc1F)Nc1cccc(S(=O)(=O)N2CCCCC2)c1,2,-6,·,-2,i,-4,·,·
CNc1nc(N/N=C/c2cc3c(cc2[N+](=O)[O-])OCO3)nc(Nc2ccccc2)n1,16,-2,i,25*,i,-4,8,10
COc1ccc(N2CC(C(=O)NCc3n[nH]c(=O)c4ccccc34)CC2=O)cc1 (centres undefined),-2,3,·,1,i,-3,·,·
O=C(Cn1nc(-c2ccccc2)ccc1=O)Nc1ccc(NC(=O)c2ccccn2)cc1,9,-3,i,14*,i,-3,22*,22*
Fc1cccc(Cl)c1/C=N/Nc1c(Cl)cncc1Cl,-6,2,i,10*,i,0,4,7
Cc1ccc(OC(=O)COc2ccccc2C)cc1,12,2,i,2,i,-3,·,·
COc1ccc(NC(=O)COC(=O)c2ccc3c(c2)OCCO3)cc1OC,14,9,·,17*,i,-3,9.0*,3
C[C@H](CO)N1C[C@H](C)[C@@H](CN(C)Cc2ccncc2)Oc2c(NS(=O)(=O)c3cn(C)cn3)cccc2C1=O,16,4,·,0,i,4,·,·

# Assay outcomes (PubChem)
